Compounds with a hit are over-represented: about 1.6% of the library has one in this group of screens.
MT1-MMP act inh: blocks activation of human MT1-MMP; P50281; HT1080 RFP-PRO-GFP cells, GFP/RFP ratio fluorescence, overnight; percent of plate control window, DMSO zero; GFP/RFP ratio change, % at 20 µM; 0.061% of 360,000 active;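 active means GFP/RFP ratio change of at least 30% with cell ATP level not reduced by more than half and red fluorescence within 50% of control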
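system = RFP-PRO-GFP reporter HT1080 cells | dosing = 20 µM single dose, 1% DMSO | timing = overnight cell settling, then overnight compound exposure, 37 °C, 5% CO2 | read-out basis = GFP/RFP fluorescence ratio | controls = DMSO and RFP-L50D-GFP cell wells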
MsrA act: activators of bovine methionine sulfoxide reductase A. activation, % at 10.6 µM. 0.3% of 360,000 active. AID 602163. purified bovine MsrA, absorbance read-out; in the data active means activation above about 7.5%;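 further: 0% = vehicle and 100% = reference activator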
pCIP destab: lowers stability of the mouse p/CIP coactivator protein; Q05BA5; F442A p/CIP-EGFP cells, EGFP fluorescence, 16 h; decrease of EGFP signal, % at 10 µM; 0.01% of 290,000 active;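 active means EGFP signal decrease of at least 30% at 10 µM or well 3 SD below plate mean, unless failing retest; inactive means the rest, including hits failing retest or dose response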
Target sequence (Q05BA5 1-1403): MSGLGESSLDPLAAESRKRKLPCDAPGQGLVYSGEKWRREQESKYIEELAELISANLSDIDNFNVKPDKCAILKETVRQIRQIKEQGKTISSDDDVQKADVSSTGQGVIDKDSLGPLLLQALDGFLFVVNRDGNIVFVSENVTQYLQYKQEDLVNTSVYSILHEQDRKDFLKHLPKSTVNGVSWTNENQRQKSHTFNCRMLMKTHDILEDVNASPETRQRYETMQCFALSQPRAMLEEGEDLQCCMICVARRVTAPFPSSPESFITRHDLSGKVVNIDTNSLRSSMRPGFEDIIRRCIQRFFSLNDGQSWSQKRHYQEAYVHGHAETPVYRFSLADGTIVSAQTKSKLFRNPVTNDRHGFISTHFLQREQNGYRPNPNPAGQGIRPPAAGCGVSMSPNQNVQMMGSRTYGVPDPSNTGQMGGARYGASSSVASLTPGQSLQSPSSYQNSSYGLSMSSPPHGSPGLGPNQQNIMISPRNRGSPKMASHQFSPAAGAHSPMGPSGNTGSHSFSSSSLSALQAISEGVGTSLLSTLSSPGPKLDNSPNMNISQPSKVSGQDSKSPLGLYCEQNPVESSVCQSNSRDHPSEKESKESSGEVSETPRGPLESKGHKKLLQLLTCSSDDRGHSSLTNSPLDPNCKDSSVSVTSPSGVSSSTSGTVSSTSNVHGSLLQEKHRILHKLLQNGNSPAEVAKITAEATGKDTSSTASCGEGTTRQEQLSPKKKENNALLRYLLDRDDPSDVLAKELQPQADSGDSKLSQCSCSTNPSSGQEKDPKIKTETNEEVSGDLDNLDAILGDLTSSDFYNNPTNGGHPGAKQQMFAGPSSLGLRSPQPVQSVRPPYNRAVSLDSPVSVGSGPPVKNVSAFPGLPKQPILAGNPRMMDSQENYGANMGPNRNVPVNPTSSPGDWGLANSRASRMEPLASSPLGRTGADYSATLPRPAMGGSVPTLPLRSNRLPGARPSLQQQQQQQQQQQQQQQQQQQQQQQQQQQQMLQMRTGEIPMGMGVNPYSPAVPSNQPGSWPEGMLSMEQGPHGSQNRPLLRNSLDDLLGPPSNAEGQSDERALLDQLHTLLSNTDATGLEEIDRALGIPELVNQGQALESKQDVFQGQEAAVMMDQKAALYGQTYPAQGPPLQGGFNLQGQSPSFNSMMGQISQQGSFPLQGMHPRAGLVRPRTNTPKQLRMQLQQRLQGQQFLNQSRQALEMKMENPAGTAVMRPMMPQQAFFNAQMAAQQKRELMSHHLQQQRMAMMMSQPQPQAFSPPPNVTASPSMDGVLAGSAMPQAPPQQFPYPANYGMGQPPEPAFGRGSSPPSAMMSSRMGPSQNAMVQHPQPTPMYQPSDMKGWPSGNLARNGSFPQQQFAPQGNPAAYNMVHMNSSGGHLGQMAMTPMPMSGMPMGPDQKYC
MsrA inh: inhibitors of bovine MsrA. purified bovine MsrA, absorbance read-out. inhibition, % at 15.5 µM. 0.75% of 360,000 active. AID 651718;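 further: 0% = vehicle wells with enzyme and 100% = reference inhibitor wells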
SKN-1 inh: C. elegans SKN-1 inhibition; inhibition, % at 21.8 µM; C. elegans VP596 Pgst-4::GFP/RFP ratio, acrylamide-induced, 24 h; 0.49% of 360,000 active; AID 624304;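 active means interference check ratio from 0.5 to 1.5 plus GFP to RFP signal ratio inhibition reaching or exceeding a fixed threshold, cut at about 30% in these data, passing the limit was not always enough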
MsrA conf: bovine MsrA inhibition, confirmed; shares compounds with MsrA inh; purified bovine MsrA, absorbance read-out; inhibition, % at 15.5 µM; 41% of 2,300 active; AID 651822;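 further: coupled to thioredoxin reductase with NADPH and selenocystamine and DMSO as substrate; 0% = vehicle only and 100% = full effect of reference inhibitor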
Starred values were filed as active, the others as inactive; · = not tested or not shown. Unless noted, no stated cut-off is given here; in the data, active means inhibition above about 4.5%; inactive means the rest.

SMILES	MT1-MMP act inh	MsrA act	pCIP destab	MsrA inh	SKN-1 inh	MsrA conf
Cc1ccccc1-n1ncc2c([N+](=O)[O-])cc([N+](=O)[O-])cc21	-5	1	-9	5.6*	-1	3
CCN(CC)c1ccc(C=Nc2cccnc2Cl)c(O)c1	4	-5	-11	5.5*	13	6.6*
Cc1cc2n(c(=O)c1C#N)CCCN2c1cccc(Cl)c1	3	-5	-10	6.9*	-14	5.5*
C[n+]1ccccc1/C=C/c1ccc(C#N)cc1	2	-2	-8	6.5*	2	5.6*
O=C(N/N=C\c1cn[nH]c1-c1ccccc1)c1ccc([N+](=O)[O-])cc1	5	-1	-6	3	3	·
O=C(COC(=O)c1ccc([N+](=O)[O-])s1)Nc1ccc(Cl)cn1	-2	7	-16	1	4	·
CC(Oc1ccc2cc(-c3ccccc3)c(=O)oc2c1)C(=O)NCC1CCC(C(=O)O)CC1 (stereo not drawn)	0	-10	1	6.3*	-5	4
CC1S/C(=N/N=C/c2cccs2)NC1=O (stereo not drawn)	-2	-5	-9	5.0*	-1	4
COc1cccc(NC(=O)N(C)C[C@H]2OCc3ccccc3-c3c(n(C)c4ccccc34)C(=O)N([C@H](C)CO)C[C@H]2C)c1	·	·	·	-1	·	·
CCCc1ccc(-c2cc(NC(=O)Cc3c(C)[nH]c4ccccc34)ccc2Nc2cccnc2)cc1	·	·	·	2	·	·
CN1c2ccccc2C(O)=C(C(=S)Nc2ccc(F)c(Cl)c2)S1(=O)=O	2	-9	-11	4.9*	-11	4
Nc1ccc2nc(-c3ccc(Cl)cc3)[nH]c2c1	2	-1	-14	2	7	·
CC(=O)N=Cc1c(C)c(C#N)c(=O)n(C)c1O	-4	-3	-6	3	6	·
CN(C)/C=N/c1nc2nccc(-c3cccs3)n2n1	3	-7	-4	7.1*	5	6.1*
COc1ccc(O)c(/C=N/Nc2nc3ccccc3[nH]2)c1	1	-2	-8	5.8*	5	4
CNc1ncc(C(=O)c2ccc(F)cc2)s1	3	-10	12	4.7*	11	3
C[C@@H]1CN([C@H](C)CO)C(=O)c2cc(NC(=O)Nc3ccccc3)ccc2O[C@@H](C)CCCCO[C@H]1CN(C)S(C)(=O)=O	·	·	·	0	·	·
CCN(CC)S(=O)(=O)c1nnc(NC(=O)c2ccco2)s1	3	-3	-1	6.6*	19	3
COC(=O)c1ccc2nc(-c3cccc(Cl)c3)c(Cc3ccccc3C(F)(F)F)n2c1	·	·	·	0	·	·
COc1ccc(C(=O)/C=C/c2ccc(O)cc2)cc1	5	-2	-4	5.0*	11	4
O=c1[nH][nH]c2c([N+](=O)[O-])ccc(F)c12	·	·	·	0	·	·
c1ccc(Nc2nc3ccccc3n3nnnc23)cc1	-3	-2	-17	8.1*	1	4.9*
Cc1nc(SCc2ccccc2)c2ccsc2n1	1	-3	1	2	5	·
c1ccc(N2CCOCCOCCOCCOCC2)cc1	-1	-1	-3	0	-5	·
CCN(CC)C(=O)Cn1ncc2c1-c1ccccc1OC2	4	-11	4	2	13	·
SMILES	MT1-MMP act inh	MsrA act	pCIP destab	MsrA inh	SKN-1 inh	MsrA conf
COC(=O)c1ccc(/C=N/NC(=O)c2ccccc2Cl)cc1	5	-10	-7	2	3	·
Cc1ccc(C2=N/C(=C\N3CCCCC3)C(=O)O2)cc1	-2	-15	-11	6.1*	7	5.9*
O=C(NCc1ccccc1)[C@@H]1CCCN1C(=O)[C@H]1CCCN1C(=O)N1CCCCC1	·	·	·	0	·	·
O=C(c1ccc(-c2nc3ccccc3s2)o1)N1CCN(c2ccccc2O)CC1	-1	-2	-3	3	12	·
c1ccc(Cn2nnnc2C(c2ccccc2)N2CCN(c3nc4ccccc4s3)CC2)cc1 (stereo not drawn)	-11	-4	-8	-1	13	·
CC(C)c1ccc(S(=O)(=O)/N=C2\C=C(NS(=O)(=O)c3ccccc3)C(=O)c3ccccc32)cc1	2	-1	4	2	14	·
COc1c(O)ccc(/C=N/NC(=O)c2ccc3c(c2)OCCO3)c1[N+](=O)[O-]	3	-6	-3	7.2*	-7	4
CC(=C/c1ccco1)/C=N/NC(=O)c1nnn(-c2nonc2N)c1CN(C)C	-3	-5	-10	7.7*	4	5.4*
O=C(O)[C@@H]1[C@H]2C[C@H]3c4[nH]c5ccccc5c4CCN3C[C@@H]2CC[C@@H]1O	-23	-2	·	-1	27	·
NS(=O)(=O)c1ccc(NC(=O)COC(=O)CNC(=O)C23CC4CC(CC(C4)C2)C3)cc1	-1	-2	14	3	9	·
COc1ccccc1NC(=O)c1ccc(S(=O)(=O)N(C)c2ccccc2)cc1	4	-8	·	0	-8	·
CC(C)C[C@H]1CN([C@@H](Cc2ccccc2)CN2CCC[C@@H]2CN2C(=O)C(=O)NC[C@@H]2Cc2ccc(O)cc2)C(=O)C(=O)N1CC1CCCCC1	2	-7	·	4.8*	-10	-1
NC(=O)CN1C(=O)C(O)(CC(=O)/C=C\C=C\c2ccccc2)c2ccccc21 (stereo not drawn)	2	-4	-2	5.4*	-9	5.0*
Cc1cccc(N=c2oc3cc(O)ccc3cc2C(N)=O)c1	-30	0	-6	8.0*	6	10*
Nc1ccccc1-n1nc2ccc3ccccc3c2n1	0	-1	·	0	26	·
CC(C)CC(=O)Nc1ccc(Oc2ccc(NC(=O)CC(C)C)cc2)cc1	5	-2	-9	-1	-15	·
O=C(O)c1ccc(N=NN2CCCC2)cc1	1	-6	14	5.1*	3	3
CCC1S/C(=N/N=C/c2cccs2)NC1=O (stereo not drawn)	2	-8	-5	6.2*	11	5.5*
COCCCNc1nc2ccccc2nc1NS(=O)(=O)c1ccc(OC)cc1	0	0	-14	3	15	·
Cc1ccc(S(=O)(=O)/N=C/c2ccc(N(C)C)cc2)cc1	-1	-12	-13	6.7*	6	2
CCN(CC)C(=O)COc1ccc2c(-c3ccccc3)cc(=O)oc2c1	-4	-6	2	2	-13	·
CN1OC[C@@H]2CN3C(=Nc4cc(C(F)(F)F)cc(C(F)(F)F)c4)Sc4ccccc4[C@@H]3C[C@@H]21	·	·	·	1	·	·
CC1=CC2C3C(=O)N(c4ccccc4)C(=O)C3C1C(=O)C2(O)C(C)C (stereo not drawn)	·	·	·	0	·	·
O=C(Nc1cccc(C(=O)O)c1)/C(=C\C=C\c1ccccc1)NC(=O)c1ccccc1	8	-5	26	8.4*	5	5.5*
S=c1[nH]nc(C2CCCCC2)n1/N=C/c1ccccc1Br	3	-2	0	13*	-10	12*
COc1cccc(Nc2nc3ccccc3n3nnnc23)c1	-1	-2	6	8.8*	2	7.9*
COCCn1cc(C(=O)NCCN(C)C)c2c3ccccc3n(C)c2c1=O	1	-1	9	1	14	·
Nc1nnc(CC(=O)N/N=C/c2ccc(-c3cccc(C(=O)O)c3)o2)s1	-5	-7	-3	5.2*	-15	4.9*

Screening results: PubChem, several laboratories
